Two compounds from ChEMBL document CHEMBL1147366, “Cytotoxic and antimalarial alkaloids from the tubers of Stephania pierrei” (J Nat Prod, 1993) can be followed below.

Series [1] can be described thus: Cytotoxicity against human BCA1 cells after 3 days by SRB assay. It is filed as functional. Conditions: BCA1, 72 h, read-out: ED50 (the source's name). In general terms: Sulforhodamine B stains cellular protein and so reports cell mass.
In another series the test system is HT-1080. As to the kind of experiment: Cytotoxicity against human HT1080 cells after 3 days by SRB assay. The class given is functional. Conditions: HT-1080, 72 h, read-out: ED50 (the source's name).
A short description of series [2]: Cytotoxicity against human LUC1 cells after 3 days by SRB assay. It is filed as functional. Particulars: LUC1, 72 h, read-out: ED50 (the source's name).
A further series relates to SK-MEL-2. Description: Cytotoxicity against human SK-MEL-2 cells after 3 days by SRB assay. The class given is functional. Conditions: SK-MEL-2, 72 h, read-out: ED50 (the source's name).
A short description of series [3]: Cytotoxicity against human Col1 cells after 3 days by SRB assay. Particulars: Col1, 72 h, read-out: ED50 (the source's name). The class given is functional.
A short description of series [4]: Cytotoxicity against human KB cells after 3 days by SRB assay. The class given is cell-based. Conditions: read-out: ED50.
A short description of series [5]: Cytotoxicity against vinblastine-resistant human KBV1 cells after 3 days by SRB assay. It is filed as functional. Conditions: KB-V1, 72 h, read-out: ED50 (the source's name).
The subject of another series is P388. As to the kind of experiment: Cytotoxicity against mouse P388 cells after 3 days by SRB assay. The class given is functional. Conditions: P388, 72 h, read-out: ED50 (the source's name).
For another series, the system named is A-431. As to the kind of experiment: Cytotoxicity against human A431 cells after 3 days by SRB assay. It is filed as functional. Conditions: A-431, 72 h, read-out: ED50 (the source's name).
In another series the test system is LNCaP. Description: Cytotoxicity against human LNCAP cells after 3 days by SRB assay. The class given is functional. Conditions: 72 h, read-out: ED50 (the source's name).
A further series has as its system ZR-75-1. As to the kind of experiment: Cytotoxicity against human ZR-75-1 cells after 3 days by SRB assay. It is filed as functional. Particulars: ZR-75-1, 72 h, read-out: ED50 (the source's name).
A short description of series [6]: Cytotoxicity against human U373 cells after 3 days by SRB assay. Conditions: U373 MG, 72 h, read-out: ED50 (the source's name). The class given is functional, U-373MG ATCC.
In series [7] the test system is Plasmodium falciparum. As to the kind of experiment: Antimalarial activity after 24 hrs against chloroquine-sensitive Plasmodium falciparum D6 infected type A+ human erythrocytes by [3H]hypoxanthine uptake. The class given is functional. Particulars: read-out: ED50 (the source's name).
Series [8] concerns Plasmodium falciparum. Description: Antimalarial activity after 24 hrs against chloroquine-resistant Plasmodium falciparum W2 infected type A+ human erythrocytes by [3H]hypoxanthine uptake. The class given is functional. Conditions: read-out: ED50 (the source's name).
Series [9] is described as follows: Selectivity index, ED50 for human KB cells to ED50 for chloroquine-sensitive Plasmodium falciparum D6. The class given is toxicity, cell-based. Particulars: read-out: Ratio ED50. In short, it runs like this:
(§1)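 Selectivity index is the ED50 in KB cells divided by the ED50 against the P. falciparum strain (D-6, chloroquine-sensitive; W-2, chloroquine-resistant). Parasite ED50s are expressed in ng/ml and KB ED50s in µg/ml.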

The nature of series [10]: Selectivity index, ED50 for human KB cells to ED50 for chloroquine-resistant Plasmodium falciparum W2. The class given is toxicity, cell-based. Conditions: read-out: Ratio ED50. The essentials: as §1

Converted amounts (≈) assume the structure as drawn. Some results are limits rather than exact numbers.

`c1ccc2c(c1)C[C@H]1NCCc3cc4c(c-2c31)OCO4` [ANONAINE]: the EC50 came to 3.3 µg/mL (≈ 12.4 µM) in [1]; 2.4 µg/mL (≈ 9.05 µM) with HT-1080; 1.8 µg/mL (≈ 6.78 µM) in series [2]; 15.8 µg/mL (≈ 59.6 µM) with SK-MEL-2; 4 µg/mL (≈ 15.1 µM) in series [3]; 1.8 µg/mL (≈ 6.78 µM) in series [5]. For the same compound, the EC50 in the series on P388 is above 5 µg/mL; in the series on A-431 it was 4.2 µg/mL (≈ 15.8 µM); in the series on LNCaP it was 2.9 µg/mL (≈ 10.9 µM); in the series with ZR-75-1 it was 2.7 µg/mL (≈ 10.2 µM); in series [6], 1.5 µg/mL (≈ 5.65 µM); in the series on Plasmodium falciparum [7], 1.29 µg/mL (≈ 4.86 µM). Besides, the EC50 with Plasmodium falciparum [8] worked out at 1.9 µg/mL (≈ 7.16 µM). For the same compound, the CC50 at 72 h in [4] worked out at 2.6 µg/mL (≈ 9.8 µM). Moreover, the selectivity ratio in [9] was 5; in [10] it was 3.

Turning to `COc1cc2c(cc1O)C[C@H]1c3c(cc4c(c3-2)OCO4)CCN1C` [CASSYTHICINE], the EC50 in series [1] was 6.8 µg/mL (≈ 20.9 µM); in the series with HT-1080, 7.6 µg/mL (≈ 23.4 µM); in series [2] it was 6.6 µg/mL (≈ 20.3 µM); in the series with SK-MEL-2 it was 8.9 µg/mL (≈ 27.4 µM); in series [3] it was 7.3 µg/mL (≈ 22.4 µM); in [5], 1.2 µg/mL (≈ 3.69 µM). In addition, the EC50 was above 5 µg/mL in the series with P388; 10.5 µg/mL (≈ 32.3 µM) with A-431; 6.1 µg/mL (≈ 18.7 µM) in the series with LNCaP; 9.8 µg/mL (≈ 30.1 µM) in the series with ZR-75-1; 4.8 µg/mL (≈ 14.8 µM) in [6]; 2.29 µg/mL (≈ 7.04 µM) in the series on Plasmodium falciparum [7]. Moreover, the EC50 with Plasmodium falciparum [8] was found to be 2.26 µg/mL (≈ 6.95 µM). Further, the CC50 at 72 h in series [4] came out at 3 µg/mL (≈ 9.22 µM). In addition, the figures for the selectivity ratio in series [9] and in series [10] were 2 and 3, respectively.
